Results taken from ChEMBL document CHEMBL3272076, “Synthesis and biological evaluation of omega-homologues of prostaglandin E1” (1976).
The source made the active and inactive calls. The rule behind the calls is not given here.

Assays:
[1] = Muscle stimulating activity in Mongolian gerbil colon treated every 4 mins relative to PGE1; type: functional, Meriones unguiculatus
Summary of the method: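 Colon from adult male gerbils killed by cervical dislocation, bath oxygenated; isotonic longitudinal contractions recorded. Two doses each of test compound and PGE1 given at 4-min intervals in Latin square order, with a rinse after each. Four contractions per dose; relative potency computed by the Finney method. Compounds were dissolved in isoosmotic sodium phosphate buffer, pH 7.4.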

[2] = system: Rattus norvegicus; experiment: Hypotensive activity in iv dosed Charles River CD rat assessed as decrease in mean blood pressure administered as single bolus dose relative to PGE1; type: functional; design: Activity: scale not given: the % may be the effect or the level left
Summary of the method: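 Male rats, 200–300 g, anesthetized with urethane 1.5 g/kg ip. They received heparin 5 mg/kg iv, then atropine 5 mg/kg and pentolinium 10 mg/kg sc. Body temperature held at […] ± 0.5 °C. Carotid pressure recorded; femoral iv bolus doses of test and PGE1 given in a Latin square. Maximal fall in mean pressure read, with 4–8 replicates per dose, and potency from a four-point parallel line assay (Finney).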

[3] = system: Canis familiaris; experiment: Gastric antisecretory activity in Mongrel dog with heidenhain pouches assessed as inhibition of histamine-induced total acid output at 1 to 100 ug/kg, iv administered as single bolus dose at 1 hr post histamine challenge relative to PGE1; type: functional, Canis lupus familiaris
Summary of the method: (§1)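 Dogs fasted 18 h, placed in Pavlov stands and infused iv with 0.15 M NaCl. Pouch secretion was collected every 15 min. After basal secretion, histamine was infused at 1.0 mg/h (about 60 μg/kg/h, about 75% of maximal). At the steady-state plateau (about 1 h), a single iv bolus was given, logarithmically spaced, usually 1.0-100 μg/kg. Total acidity was titrated with 0.1 N NaOH to pH 7.0. ED50 is 50% inhibition of total acid output.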

[4] = system: Canis familiaris; experiment: Gastric antisecretory activity in iv dosed Mongrel dog with heidenhain pouches assessed as inhibition of histamine-induced total acid output administered as single bolus dose at 1 hr post histamine challenge; type: functional; conditions: Canis lupus familiaris; summary of the method: as §1
[5] = system: Canis familiaris; experiment: Gastric antisecretory activity in Mongrel dog with heidenhain pouches assessed as inhibition of histamine-induced total acid output at 30 ug/kg, iv administered as single bolus dose at 1 hr post histamine challenge; type: functional, organism-based; conditions: Canis lupus familiaris; summary of the method: as §1
[6] = system: Canis familiaris; experiment: Gastric antisecretory activity in Mongrel dog with heidenhain pouches assessed as inhibition of histamine-induced total acid output at 100 ug/kg, iv administered as single bolus dose at 1 hr post histamine challenge; type: functional, organism-based; conditions: Canis lupus familiaris; summary of the method: as §1

Row | Compound | fold change (FC) [1] | fold change (FC) [2] | fold change (FC) [3] | ED50 [4] [µg/kg] | Activity [2] [%] | inhibition [5] | inhibition [6]
1 | CCCCCC[C@H](O)/C=C/C1[C@H](O)CC(=O)[C@@H]1CCCCCCC(=O)O (mixture of isomers) | 0.54 | 0.68 | 1.13 | 5.8 | – | – | –
2 | CCCCCCC[C@H](O)/C=C/C1[C@H](O)CC(=O)[C@@H]1CCCCCCC(=O)O (mixture of isomers) | 0.064 | 0.84 | 0.25 | 30 | 84 | – | –
3 | CCCCCCCC[C@H](O)/C=C/C1[C@H](O)CC(=O)[C@@H]1CCCCCCC(=O)O (mixture of isomers) | 0.005 | 0.42 | – | – | – | inactive | –
4 | CCCCCCCCC[C@H](O)/C=C/C1[C@H](O)CC(=O)[C@@H]1CCCCCCC(=O)O (mixture of isomers) | 0.006 | <0.12 | – | – | – | – | Active
5 | CCCCC[C@H](O)/C=C/[C@H]1[C@H](O)CC(=O)[C@@H]1CCCCCCC(=O)O [ALPROSTADIL] | – | – | – | 7.59 | – | – | –
